Laboratory results taken from ChEMBL document CHEMBL1152300, “Ligand specificity of constitutive androstane receptor as probed by induced-fit docking and mutagenesis” (J Med Chem, 2008).
Values belong to the molecule of their own block, whether it stands above or below them.

Columns and labels:
[1] = target: T1, Nuclear receptor subfamily 1 group I member 3 (Mus musculus, UniProt O35627, F171L); test: Enhancement of nuclear co-repressor receptor binding to mouse CAR F171L mutant […] at 10 uM by yeast two-hybrid assay; type: cell-based
In short: (§1)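 Yeast two-hybrid: yeast expressing wild-type or mutant mouse CAR LBD plus SRC-1 or NCoR, selected on SD medium lacking Leu and Trp. Pooled colonies treated with DMSO or test chemical for 3.5 h. β-Galactosidase normalized to cell density. SRC-1 reference: wild-type + DMSO = 100. NCoR reference: 10 µM androstenol = 100. Mean ± SD, two independent determinations, each in triplicate.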

[2] = target: T2, Nuclear receptor subfamily 1 group I member 3 (Mus musculus, UniProt O35627, L212A); test: Effect on nuclear co-repressor receptor binding to mouse CAR L212A mutant […] at 10 uM by yeast two-hybrid assay; type: cell-based; settings: read-out: Activity; in short: as §1
[3] = target: T2, Nuclear receptor subfamily 1 group I member 3; test: Effect on steroid receptor co-activator 1 binding to mouse CAR L212A mutant […] at 10 uM by yeast two-hybrid assay; type: cell-based; settings: read-out: Activity
In short: (§2)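 Yeast two-hybrid assay. Yeast co-expressing wild-type or mutant mouse CAR LBD and the SRC-1 partner were selected on SD plates lacking leucine and tryptophan. Random colonies were pooled and amplified, then treated with DMSO or test chemical for 3.5 h. β-galactosidase activity was normalized to cell density and set relative to wild-type mCAR + SRC-1 with DMSO (=100). Mean ± standard deviation of two determinations, each in triplicate.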

[4] = target: Nuclear receptor subfamily 1 group I member 3 (Mus musculus, UniProt O35627, L353A); test: Enhancement of nuclear co-repressor receptor binding to mouse CAR L353A mutant […] at 10 uM by yeast two-hybrid assay; type: cell-based; in short: as §1
[5] = target: T1, Nuclear receptor subfamily 1 group I member 3; test: Enhancement of steroid receptor coactivator 1 binding to mouse CAR F171L mutant […] at 10 uM by yeast two-hybrid assay; type: cell-based; in short: as §2
[6] = target: T3, mouse CAR (NR1I3), wild type (Mus musculus, UniProt O35627); test: Activation of wild type mouse CAR expressed in HEK293 cells at 1 uM by mammalian one-hybrid assay; type: cell-based; settings: HEK293 cells expressing wild type mouse CAR, read-out: FC
T3 sequence (O35627 whole entry): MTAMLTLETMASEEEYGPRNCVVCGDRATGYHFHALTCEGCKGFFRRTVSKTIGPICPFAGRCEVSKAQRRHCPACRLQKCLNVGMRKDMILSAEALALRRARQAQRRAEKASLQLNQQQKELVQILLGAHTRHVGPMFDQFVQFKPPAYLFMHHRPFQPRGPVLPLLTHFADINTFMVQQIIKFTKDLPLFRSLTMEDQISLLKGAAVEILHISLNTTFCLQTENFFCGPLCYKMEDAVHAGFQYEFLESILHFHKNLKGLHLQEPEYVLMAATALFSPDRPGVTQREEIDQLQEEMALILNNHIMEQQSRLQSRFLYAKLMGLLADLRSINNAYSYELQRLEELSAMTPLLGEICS
In short: (§3)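 GAL4 DBD fused to mouse CAR LBD (residues 118-358), wild type or point mutant, cotransfected with UASx4-tk-luc reporter and pCMVβ into HEK293 cells. Cells cultured with DMSO (0.1% v/v) or compound (final 1, 2 or 10 µM). Lysed 24 h post-transfection. Luciferase normalized to β-galactosidase, expressed relative to empty GAL4 vector (=1.0). Mean ± SD, three independent experiments.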

[7] = target: T4, Nuclear receptor subfamily 1 group I member 3 (Mus musculus, UniProt O35627, S251L); test: Decrease in mouse CAR S251L mutant activation expressed in HEK293 cells at 1 uM by mammalian one-hybrid assay; type: cell-based; settings: read-out: Activity; in short: as §3
[8] = target: T4, Nuclear receptor subfamily 1 group I member 3; test: Effect on nuclear co-repressor receptor binding to mouse CAR S251L mutant […] at 1 uM by yeast two-hybrid assay; type: cell-based; settings: read-out: Activity
In short: (§4)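 Yeast expressing wild-type or mutant mouse CAR LBD plus NCoR, selected on SD plates lacking leucine and tryptophan. Pooled colonies treated with DMSO or compound for 3.5 h. β-Galactosidase activity normalized to cell density. Reference is 10 µM androstenol (=100). Mean ± SD of two independent determinations, each in triplicate.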

[9] = target: Nuclear receptor subfamily 1 group I member 3 (Mus musculus, UniProt O35627, Y336A); test: Effect on nuclear co-repressor receptor binding to mouse CAR Y336A mutant […] at 1 uM by yeast two-hybrid assay; type: cell-based; settings: read-out: Activity; in short: as §4
[10] = target: Nuclear receptor subfamily 1 group I member 3 (Mus musculus, UniProt O35627, T350A); test: Effect on nuclear co-repressor receptor binding to mouse CAR T350A mutant […] at 1 uM by yeast two-hybrid assay; type: cell-based; settings: read-out: Activity; in short: as §4
[11] = target: T5, Nuclear receptor subfamily 1 group I member 3 (Mus musculus, UniProt O35627, H213A); settings: HEK293, mouse, read-out: Activity
[12] = target: T6, Nuclear receptor subfamily 1 group I member 3 (Mus musculus, UniProt O35627, N175A); test: Decrease in mouse CAR N175A mutant activation expressed in HEK293 cells at 2 uM by mammalian one-hybrid assay; type: cell-based; settings: read-out: Activity
In short: (§5)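 GAL4-DBD fused to mouse CAR LBD (residues 118-358), wild-type or point mutant, cotransfected with UASx4-tk-luc reporter and pCMVβ into HEK293 cells. Cells were exposed to final 1 µM, 2 µM or 10 µM test chemical, or 0.1% v/v DMSO, for 24 h after transfection. Luciferase was normalized to β-galactosidase and set against empty GAL4 vector (=1.0). Mean ± standard deviation, three independent experiments.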

[13] = target: Nuclear receptor subfamily 1 group I member 3 (Mus musculus, UniProt O35627, T350M); test: Activation of mouse CAR T350M mutant expressed in HEK293 cells at 2 uM by mammalian one-hybrid assay; type: cell-based; settings: hek293, 2 µM; in short: as §5
[14] = target: Nuclear receptor subfamily 1 group I member 3 (Mus musculus, UniProt O35627, F171A); test: Effect on nuclear co-repressor receptor binding to mouse CAR F171A mutant […] at 2 uM by yeast two-hybrid assay; type: cell-based; settings: read-out: Activity; in short: as §1
[15] = target: T6, Nuclear receptor subfamily 1 group I member 3; test: Decrease in nuclear co-repressor receptor binding to mouse CAR N175A mutant […] at 2 uM by yeast two-hybrid assay; type: cell-based; settings: read-out: Activity; in short: as §1
[16] = target: T5, Nuclear receptor subfamily 1 group I member 3; test: Effect on steroid receptor co-activator 1 binding to mouse CAR H213A mutant […] at 2 uM by yeast two-hybrid assay; type: cell-based; settings: read-out: Activity; in short: as §1
[17] = target: T4, Nuclear receptor subfamily 1 group I member 3; test: Decrease in steroid receptor coactivator 1 binding to mouse CAR S251L mutant […] at 2 uM by yeast two-hybrid assay; type: cell-based; settings: read-out: Activity; in short: as §1
[18] = target: Nuclear receptor subfamily 1 group I member 3 (Mus musculus, UniProt O35627, I252L); test: Effect on steroid receptor coactivator 1 binding to mouse CAR I252L mutant […] at 2 uM by yeast two-hybrid assay; type: cell-based; settings: read-out: Activity; in short: as §1
Sequence of Nuclear receptor subfamily 1 group I member 3 (Mus musculus, UniProt O35627, I252L) (O35627 whole entry I252L): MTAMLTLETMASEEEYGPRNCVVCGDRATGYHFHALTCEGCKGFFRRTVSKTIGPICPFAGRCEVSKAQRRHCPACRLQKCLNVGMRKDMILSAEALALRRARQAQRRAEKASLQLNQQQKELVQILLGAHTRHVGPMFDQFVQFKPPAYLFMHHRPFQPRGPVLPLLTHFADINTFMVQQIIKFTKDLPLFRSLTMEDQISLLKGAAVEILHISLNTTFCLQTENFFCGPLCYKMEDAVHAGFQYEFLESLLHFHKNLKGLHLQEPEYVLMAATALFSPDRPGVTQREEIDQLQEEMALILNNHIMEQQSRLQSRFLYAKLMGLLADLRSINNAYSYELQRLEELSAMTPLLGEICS

T2 sequence (O35627 whole entry L212A): as the sequence (O35627 whole entry I252L) above, with L212A, L252I counted along it
T1 sequence (O35627 whole entry F171L, the tested form may be a part): as the sequence (O35627 whole entry I252L) above, with F171L, L252I counted along it
T4 sequence (O35627 whole entry S251L): as the sequence (O35627 whole entry I252L) above, with S251L, L252I counted along it
T5 sequence (O35627 whole entry H213A): as the sequence (O35627 whole entry I252L) above, with H213A, L252I counted along it
T6 sequence (O35627 whole entry N175A, the tested form may be a part): as the sequence (O35627 whole entry I252L) above, with N175A, L252I counted along it
Sequence of Nuclear receptor subfamily 1 group I member 3 (Mus musculus, UniProt O35627, T350M) (O35627 whole entry T350M): as the sequence (O35627 whole entry I252L) above, with L252I, T350M counted along it
Sequence of Nuclear receptor subfamily 1 group I member 3 (Mus musculus, UniProt O35627, T350A) (O35627 whole entry T350A): as the sequence (O35627 whole entry I252L) above, with L252I, T350A counted along it
Sequence of Nuclear receptor subfamily 1 group I member 3 (Mus musculus, UniProt O35627, F171A) (O35627 whole entry F171A): as the sequence (O35627 whole entry I252L) above, with F171A, L252I counted along it
Sequence of Nuclear receptor subfamily 1 group I member 3 (Mus musculus, UniProt O35627, Y336A) (O35627 whole entry Y336A): as the sequence (O35627 whole entry I252L) above, with L252I, Y336A counted along it
Sequence of Nuclear receptor subfamily 1 group I member 3 (Mus musculus, UniProt O35627, L353A) (O35627 whole entry L353A): as the sequence (O35627 whole entry I252L) above, with L252I, L353A counted along it

Activity [1]: >= 50%
activity at 10 µM [2]: < 50%
activity at 10 µM [3]: < 50%
Activity [4]: >= 50%
Structure (SMILES): COc1ccc(C(=O)CCCc2ccccc2)cc1

Activity [5]: > 50%
fold induction at 1 µM [6]: 2
Structure (SMILES): COc1ccccc1CC(CC(=O)Cc1ccccc1)OC (configuration not stated)

Structure (SMILES): Clc1cnc(Oc2ccc(Oc3ncc(Cl)cc3Cl)cc2)c(Cl)c1
inhibition at 1 µM [7]: < 50%
activity at 1 µM [8]: < 50%
activity at 1 µM [9]: < 50%
activity at 1 µM [10]: < 50%
fold induction at 1 µM [6]: 2

Structure (SMILES): C[C@]12CC[C@@H](O)C[C@@H]1CC[C@@H]1[C@@H]2CC[C@]2(C)C=CC[C@@H]12 [ANDROSTENOL]
activity at 10 µM [3]: < 50%
inhibition at 10 µM [11]: ≥ 50%

inhibition at 2 µM [12]: 50%
Activity [13]: > 100%
activity at 2 µM [14]: < 50%
inhibition at 2 µM [15]: < 50%
activity at 2 µM [16]: < 50%
inhibition at 2 µM [17]: ≥ 50%
activity at 2 µM [18]: < 50%
Structure (SMILES): Clc1ccccc1C(c1ccccc1)(c1ccccc1)n1ccnc1 [CLOTRIMAZOLE]

Structure (SMILES): COc1ccc(C(c2ccc(OC)cc2)C(Cl)(Cl)Cl)cc1 [METHOXYCHLOR]
Activity [5]: >= 50%
inhibition at 10 µM [11]: ≥ 50%
